Shown are actives, neighbours in structure and some others; about 1.9% of the full set was active somewhere.
FID counter – fluorescent intercalator displacement, NS3 helicase counter-screen; DNA fluorescent intercalator displacement, fluorescence; inhibition, % at 7.9 µM; 290,000 tested, 0.17% active; AID 1845; in the data active = inhibition above about 37%;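 note: 0% = vehicle and 100% = reference compound; higher means more ethidium bromide displaced from hairpin DNA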
GPR7 antag – blocks human GPR7 receptor signaling | P48145 | GPR7-expressing cells, fluorescence antagonist assay | 290,000 tested, 1.1% active | inhibition, % at 4.4 µM | AID 1861; in the data active = inhibition above about 16%, passing the limit was not always enough;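 note: cells stimulated with the agonist NPW; 0% = agonist with vehicle and 100% = vehicle without agonist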
Target sequence (P48145 whole entry, looked up): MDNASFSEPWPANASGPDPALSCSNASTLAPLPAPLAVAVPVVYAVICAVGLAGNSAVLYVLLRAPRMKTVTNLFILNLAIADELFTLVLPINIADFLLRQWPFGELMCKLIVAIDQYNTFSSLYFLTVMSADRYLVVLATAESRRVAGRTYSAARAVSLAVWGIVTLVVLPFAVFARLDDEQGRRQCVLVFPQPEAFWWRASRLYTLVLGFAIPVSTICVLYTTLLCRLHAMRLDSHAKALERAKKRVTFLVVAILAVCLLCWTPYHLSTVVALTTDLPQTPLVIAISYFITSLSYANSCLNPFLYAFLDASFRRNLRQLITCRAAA
HCV NS3 hel inh – blocks Hepatitis C virus NS3 helicase unwinding | NS3 helicase DNA unwinding, Cy5 molecular beacon fluorescence | inhibition, % at 10.9 µM | 290,000 tested, 0.56% active | AID 1800;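 active = inhibition above the mean of all tested compounds plus 3 SD, set per campaign, cut at about 35% in these data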;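 note: 0% = DMSO wells and 100% = thioflavine S control wells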
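assay system = NS3 helicase fragment of HCV | buffer or medium = MOPS pH 6.5, MgCl2, DTT, Tween20, BSA | timing = 60 min unwinding reaction at 25 °C after ATP addition | signal = Cy5 beacon fluorescence read at start and 1 h | read-out basis = % inhibition of unwinding | control set = low DMSO, high thioflavine S at 110 µM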
pCIP destab – compounds decreasing mouse p/CIP protein stability; decrease of EGFP signal, % at 10 µM; 290,000 tested, 0.01% active; Q05BA5; F442A p/CIP-EGFP cells, EGFP fluorescence, 16 h;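 active = EGFP signal decrease of at least 30% at 10 µM or well 3 SD below plate mean, unless failing retest; inactive = the rest, including hits failing retest or dose response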
HCV core dimer – HCV core protein dimerization inhibition | TR-FRET GST/Flag-core106 dimerization, 1536-well | inhibition, % at 5 µM | 300,000 tested, 0.33% active;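 active = inhibition above the mean of all tested compounds plus 3 SD, set per screening campaign, cut at about 45% in these data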
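Assay system: GST-tagged and Flag-tagged HCV core protein residues 1-106 / Times: compound-protein-antibody incubation 4 h at 22.5 °C / Signal: time-resolved FRET, ex 340 nm, em 617 and 671 nm / Evaluation: % inhibition based on acceptor/donor emission ratio / Benchmarks: wells lacking GST-core106 and wells with excess unlabelled core106 / Repeats: singlicate, one well per compound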
The depositor's hits bear a star; · = no result shown.

SMILES	FID counter	GPR7 antag	HCV NS3 hel inh	pCIP destab	HCV core dimer
O=C(NCCc1ccc(F)cc1)Nc1ccc([N+](=O)[O-])cc1	5	10	12	-11	·
CCn1c(SCC(=O)Nc2ccc3c(c2)c2ccccc2n3CC)nnc1-c1ccco1	-29	12	24	-9	65*
COc1cccc(C2Nc3ccc4ccccc4c3C3=C2C(=O)CCC3)c1O (configuration not stated)	-15	-8	15	-2	2
CN1CCN(c2ccccc2NC(=O)c2cccc(OCc3ccccc3)c2)CC1	33	18*	-38	-4	4
Cc1[nH]c2ccccc2c1C(=O)CN1C(=O)NC2(CC(C)CC(C)(C)C2)C1=O (configuration not stated)	-17	19*	-12	-3	-1
Nc1nnc(-c2ccco2)s1	1	-5	5	-1	-2
CCOc1ccc(/C=C/C2=Cc3c(sc(NC(=O)CSc4n[nH]c(N)n4)c3C#N)C(C)(C)C2)cc1	-23	-5	17	-15	72*
COc1ccc(Nc2nc(N3CCOCC3)nc(N3CCOCC3)n2)cc1Cl	-32	-9	-8	7	4
O/N=C1\CCCc2c1nc(-c1ccccc1F)n2O	2	-11	4	-10	-2
Cc1ccc(/C=c2\sc3nc(-c4ccco4)nn3c2=O)o1	1	-6	25	0	62*
CC(C1CC2CCC1C2)N1CC(O)=C(c2nc3ccccc3[nH]2)C1=N (configuration not stated)	-11	21*	11	-6	1
C#CCOCCOCCOCCNc1nc(N2CCN(C(=O)C(Cc3ccc(O)cc3)n3cc(C(N)CC(C)C)nn3)CC2)nc(N2CCN(C(=O)C(Cc3cc4ccccc4[nH]3)n3cc(C(N)Cc4ccc(O)cc4)nn3)CC2)n1 (configuration not stated)	40*	-6	-63	-10	-3
COc1ccc(OC)c(N2C(=O)[C@@H]3C(c4ccccc4Cl)=NO[C@@H]3C2=O)c1	-21	-5	14	-2	77*
COCCn1c(SCC(=O)Nc2ccc(NC(C)=O)cc2)nc2c([nH]c3ccccc32)c1=O	-27	-13	-2	1	12
Cc1ccc(-c2csc(NC(=O)c3ccc(S(=O)(=O)N4CCc5ccccc54)cc3)n2)cc1	-14	-10	17	3	67*
CCN(C(=O)CSc1nc2ccccc2c(=O)n1CCOC)C1CCS(=O)(=O)C1 (configuration not stated)	-2	-4	8	2	2
O=C(c1ccccc1[N+](=O)[O-])N(CCc1ccccc1)Cc1ccccc1	-30	13	-8	-17	17
O=C(NCCc1ccccc1)c1ccc(-n2cnnn2)cc1	-4	18*	-1	-7	-3
CN(C)CCCN(C(=O)c1ccc(C(=O)c2ccccc2)cc1)c1nc2cc3c(cc2s1)OCO3	44*	19	-39	0	-29
CN1CCCC(CC2c3ccccc3Sc3ccccc32)C1 (configuration not stated)	·	·	·	·	-7
CC1CCCN(C(=O)CN(C)S(=O)(=O)c2ccc3c(c2)c(=O)n(C)c(=O)n3C)C1 (configuration not stated)	-22	-2	17	-19	-9
COc1cccc(CNC(=O)Cn2cc([N+](=O)[O-])cn2)c1	-1	-10	3	4	2
N#C/C(=C\c1ccc(Cl)cc1)c1n[nH]c(Cn2cncn2)n1	-2	-3	-3	2	-2
O=C(Cc1cccc2ccccc12)N/N=C/c1ccc(OC(=O)/C=C/c2ccco2)cc1	-10	0	15	-22	65*
O=C(Nc1oc2ccccc2c(=O)c1-c1ccc(Br)cc1)c1ccco1	-18	-6	16	-6	63*
OC(c1cc(-c2ccc(C(F)(F)F)cc2)nc(C(F)(F)F)c1)C1CCCCN1 (configuration not stated)	33	42*	-55	-10	1
COc1ccc(C)cc1NC(=O)C/C(C)=N/NC(=O)Cc1cccc2ccccc12	-24	12	15	-4	-6
O=C(OCc1ccco1)c1ccc(S(=O)(=O)N2CCCCC2)cc1	-10	-6	16	-9	80*
C=CCN(Cc1nc(-c2ccccc2)no1)C(=O)c1ccc2c(c1)OCO2	-32	3	-7	-6	0
COc1ccc(C(=O)CSc2ccc(-c3ccco3)nn2)cc1	-12	-3	17	4	19
